{"source": "ChEMBL document CHEMBL5696442", "about": "“Discovery of type II inhibitors of TGFβ-activated kinase 1 (TAK1) and mitogen-activated protein kinase kinase kinase kinase 2 (MAP4K2)” (J Med Chem, 2015)", "key": {"[1]": {"target": "Serine/threonine-protein kinase MARK2 (Homo sapiens) (UniProt Q7KZI7)", "experiment": "Inhibition of MARK2 Lys2 labeling site harbouring EVAIKIIDKTQLNPTSLQK in human Huh-7 cells at 1 uM by KiNativ Profiling analysis relative to control", "type": "cell-based"}, "[2]": {"target": "Ribosomal protein S6 kinase alpha-1 (Homo sapiens) (UniProt Q15418)", "sequence (Q15418 whole entry, the tested form may be a part)": "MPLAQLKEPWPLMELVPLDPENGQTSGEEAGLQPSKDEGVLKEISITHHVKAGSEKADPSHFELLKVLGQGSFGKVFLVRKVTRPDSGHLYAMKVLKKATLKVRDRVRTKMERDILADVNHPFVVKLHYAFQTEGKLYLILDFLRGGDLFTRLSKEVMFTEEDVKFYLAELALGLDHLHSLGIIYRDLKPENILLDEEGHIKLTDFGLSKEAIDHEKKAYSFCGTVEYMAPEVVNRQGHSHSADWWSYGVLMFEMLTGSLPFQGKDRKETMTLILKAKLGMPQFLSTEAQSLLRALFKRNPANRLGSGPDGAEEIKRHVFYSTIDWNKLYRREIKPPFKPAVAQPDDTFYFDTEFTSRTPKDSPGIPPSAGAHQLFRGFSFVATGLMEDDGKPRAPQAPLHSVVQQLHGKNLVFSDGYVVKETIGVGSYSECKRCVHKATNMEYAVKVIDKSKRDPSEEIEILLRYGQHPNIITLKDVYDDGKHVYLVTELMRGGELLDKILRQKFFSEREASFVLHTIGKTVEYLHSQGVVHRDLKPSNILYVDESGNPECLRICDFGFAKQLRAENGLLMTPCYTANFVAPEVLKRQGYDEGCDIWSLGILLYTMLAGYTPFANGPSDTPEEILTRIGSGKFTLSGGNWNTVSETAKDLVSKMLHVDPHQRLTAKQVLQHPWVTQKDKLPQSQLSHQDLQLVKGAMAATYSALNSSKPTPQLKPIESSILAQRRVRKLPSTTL", "experiment": "Inhibition of RSK1 domain 1 Lys2 labeling site harbouring DLKPENILLDEEGHIKLTDFGLSK in human Huh-7 cell lysate at 1 uM by KiNativ Profiling analysis relative to control", "type": "subcellular"}, "[3]": {"target": "T1, Dual specificity mitogen-activated protein kinase kinase 7 (Homo sapiens) (UniProt O14733)", "T1 sequence (whole entry)": "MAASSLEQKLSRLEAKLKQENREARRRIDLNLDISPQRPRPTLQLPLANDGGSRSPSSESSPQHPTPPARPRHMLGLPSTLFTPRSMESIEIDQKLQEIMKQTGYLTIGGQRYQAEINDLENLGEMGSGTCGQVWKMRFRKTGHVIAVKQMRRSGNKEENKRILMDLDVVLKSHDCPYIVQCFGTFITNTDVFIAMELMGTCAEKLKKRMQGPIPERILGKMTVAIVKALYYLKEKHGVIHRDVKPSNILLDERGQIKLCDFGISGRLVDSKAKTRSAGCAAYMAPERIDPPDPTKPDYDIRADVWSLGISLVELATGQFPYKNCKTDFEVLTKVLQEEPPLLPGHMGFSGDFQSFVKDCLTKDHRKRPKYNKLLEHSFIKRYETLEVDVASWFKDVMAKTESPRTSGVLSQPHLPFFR", "experiment": "Inhibition of MAP2K7 Lys2 labeling site in human Huh-7 cell lysate at 1 uM by KiNativ Profiling analysis relative to control", "type": "subcellular"}, "[4]": {"target": "TRAF2 and NCK-interacting protein kinase (Homo sapiens) (UniProt Q9UKE5)", "sequence (Q9UKE5 whole entry, looked up)": "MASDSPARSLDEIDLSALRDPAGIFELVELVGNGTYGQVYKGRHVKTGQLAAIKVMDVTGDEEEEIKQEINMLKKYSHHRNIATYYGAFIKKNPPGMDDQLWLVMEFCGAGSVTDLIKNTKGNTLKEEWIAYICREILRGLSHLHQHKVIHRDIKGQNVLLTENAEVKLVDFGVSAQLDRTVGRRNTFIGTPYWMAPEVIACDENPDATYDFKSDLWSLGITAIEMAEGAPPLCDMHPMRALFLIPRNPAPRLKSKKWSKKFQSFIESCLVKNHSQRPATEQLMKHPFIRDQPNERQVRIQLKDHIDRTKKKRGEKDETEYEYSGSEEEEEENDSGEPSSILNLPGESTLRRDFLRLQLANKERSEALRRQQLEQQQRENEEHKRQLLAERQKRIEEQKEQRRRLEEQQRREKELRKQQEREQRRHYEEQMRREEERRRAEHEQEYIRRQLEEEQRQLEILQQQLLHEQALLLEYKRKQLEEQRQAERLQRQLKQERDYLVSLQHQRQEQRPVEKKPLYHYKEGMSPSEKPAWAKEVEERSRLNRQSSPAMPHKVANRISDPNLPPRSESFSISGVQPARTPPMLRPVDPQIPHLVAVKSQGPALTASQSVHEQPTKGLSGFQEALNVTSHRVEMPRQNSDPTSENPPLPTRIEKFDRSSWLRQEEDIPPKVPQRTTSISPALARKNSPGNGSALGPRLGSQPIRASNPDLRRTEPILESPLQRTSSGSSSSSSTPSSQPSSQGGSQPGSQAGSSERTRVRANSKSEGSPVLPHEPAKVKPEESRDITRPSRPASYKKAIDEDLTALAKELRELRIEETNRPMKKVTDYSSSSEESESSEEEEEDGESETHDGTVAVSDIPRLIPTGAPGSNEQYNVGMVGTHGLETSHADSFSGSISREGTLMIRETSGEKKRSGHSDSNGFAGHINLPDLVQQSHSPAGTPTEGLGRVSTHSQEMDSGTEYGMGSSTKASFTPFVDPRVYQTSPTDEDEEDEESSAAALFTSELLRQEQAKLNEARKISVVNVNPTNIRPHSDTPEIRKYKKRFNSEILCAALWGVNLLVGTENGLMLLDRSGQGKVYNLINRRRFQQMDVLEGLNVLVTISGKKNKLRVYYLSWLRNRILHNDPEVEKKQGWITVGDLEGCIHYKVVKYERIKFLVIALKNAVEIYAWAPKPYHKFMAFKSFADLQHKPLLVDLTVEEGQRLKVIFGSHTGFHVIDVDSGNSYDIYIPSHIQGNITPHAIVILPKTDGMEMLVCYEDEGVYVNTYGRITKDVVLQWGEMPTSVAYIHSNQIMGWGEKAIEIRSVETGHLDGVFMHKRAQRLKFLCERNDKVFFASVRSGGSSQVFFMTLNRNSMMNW", "experiment": "Inhibition of ZC2/TNIK K2 labeling site in human Huh-7 cells at 1 uM by KiNativ Profiling analysis relative to control", "type": "cell-based"}, "[5]": {"target": "5'-AMP-activated protein kinase catalytic subunit alpha-1 (Homo sapiens) (UniProt Q13131)", "sequence (Q13131 whole entry, looked up)": "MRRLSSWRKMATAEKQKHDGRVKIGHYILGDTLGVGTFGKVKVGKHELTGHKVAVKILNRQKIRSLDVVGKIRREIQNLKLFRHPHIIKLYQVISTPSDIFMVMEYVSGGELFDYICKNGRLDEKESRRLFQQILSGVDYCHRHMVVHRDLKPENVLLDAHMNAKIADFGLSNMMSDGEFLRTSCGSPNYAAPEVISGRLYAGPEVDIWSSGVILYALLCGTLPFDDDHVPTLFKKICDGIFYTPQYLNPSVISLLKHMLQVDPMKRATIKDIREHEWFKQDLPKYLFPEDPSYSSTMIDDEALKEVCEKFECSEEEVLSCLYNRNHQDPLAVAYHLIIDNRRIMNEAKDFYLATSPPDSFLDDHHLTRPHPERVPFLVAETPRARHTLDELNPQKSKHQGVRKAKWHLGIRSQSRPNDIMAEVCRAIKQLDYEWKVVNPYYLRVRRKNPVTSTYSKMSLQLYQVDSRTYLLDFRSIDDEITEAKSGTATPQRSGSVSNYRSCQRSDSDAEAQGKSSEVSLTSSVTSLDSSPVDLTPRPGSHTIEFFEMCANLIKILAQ", "experiment": "Inhibition of AMPK-alpha1 (unknown origin) at 10 uM by Ambit Kinomescan binding assay relative to control"}, "[6]": {"target": "Tyrosine-protein kinase receptor UFO (Homo sapiens) (UniProt P30530)", "experiment": "Inhibition of AXL (unknown origin) at 10 uM by Ambit Kinomescan binding assay", "outline": "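In vitro ATP-site competition binding assay against a panel of over 420 kinases (KinomeScan), with compound tested at 10 or 1 μM.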"}, "[7]": {"target": "Mitogen-activated protein kinase 1 (Homo sapiens) (UniProt P28482)", "experiment": "Inhibition of ERK2 (unknown origin) at 10 uM by Ambit Kinomescan binding assay"}, "[8]": {"target": "Cyclin-dependent kinase 17 (Homo sapiens) (UniProt Q00537)", "experiment": "Inhibition of PCTAIRE2 K2 labeling site in human Huh-7 cells at 1 uM by KiNativ Profiling analysis relative to control", "type": "cell-based"}, "[9]": {"target": "Ephrin type-A receptor 4 (Homo sapiens) (UniProt P54764)", "sequence (P54764 whole entry)": "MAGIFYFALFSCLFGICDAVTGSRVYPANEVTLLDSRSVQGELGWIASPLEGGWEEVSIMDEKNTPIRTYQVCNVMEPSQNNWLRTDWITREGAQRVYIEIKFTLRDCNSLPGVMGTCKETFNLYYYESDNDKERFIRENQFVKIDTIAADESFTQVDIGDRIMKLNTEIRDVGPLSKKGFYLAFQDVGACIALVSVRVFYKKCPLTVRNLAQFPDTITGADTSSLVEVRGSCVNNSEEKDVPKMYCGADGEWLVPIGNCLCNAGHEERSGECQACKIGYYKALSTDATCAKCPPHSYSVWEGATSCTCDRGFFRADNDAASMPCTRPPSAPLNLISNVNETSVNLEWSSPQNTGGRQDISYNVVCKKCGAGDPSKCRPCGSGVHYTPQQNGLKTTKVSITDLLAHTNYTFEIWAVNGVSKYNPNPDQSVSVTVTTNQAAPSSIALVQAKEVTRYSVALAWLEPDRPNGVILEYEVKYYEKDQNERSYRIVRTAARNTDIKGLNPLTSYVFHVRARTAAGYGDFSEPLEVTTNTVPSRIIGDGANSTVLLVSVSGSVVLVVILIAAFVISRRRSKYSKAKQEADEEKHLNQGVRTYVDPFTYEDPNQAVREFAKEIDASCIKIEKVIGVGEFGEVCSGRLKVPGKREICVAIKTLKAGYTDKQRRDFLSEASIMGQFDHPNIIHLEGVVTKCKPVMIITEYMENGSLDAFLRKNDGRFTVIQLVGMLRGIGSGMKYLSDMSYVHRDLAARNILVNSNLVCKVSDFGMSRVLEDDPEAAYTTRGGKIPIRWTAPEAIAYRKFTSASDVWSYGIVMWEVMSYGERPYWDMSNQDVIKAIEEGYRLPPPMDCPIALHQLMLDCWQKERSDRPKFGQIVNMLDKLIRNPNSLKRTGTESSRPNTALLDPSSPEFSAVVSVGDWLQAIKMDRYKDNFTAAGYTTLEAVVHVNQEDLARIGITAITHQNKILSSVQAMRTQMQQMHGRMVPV", "experiment": "Inhibition of EPHA4 (unknown origin) at 1 uM by Ambit Kinomescan binding assay relative to control; values are per cent of control"}, "[10]": {"target": "Serine/threonine-protein kinase VRK2 (Homo sapiens) (UniProt Q86Y07)", "experiment": "Inhibition of VRK2 (unknown origin) at 1 uM by Ambit Kinomescan binding assay relative to control"}, "[11]": {"target": "Serine/threonine-protein kinase 32A (Homo sapiens) (UniProt Q8WU08)", "sequence (Q8WU08 whole entry)": "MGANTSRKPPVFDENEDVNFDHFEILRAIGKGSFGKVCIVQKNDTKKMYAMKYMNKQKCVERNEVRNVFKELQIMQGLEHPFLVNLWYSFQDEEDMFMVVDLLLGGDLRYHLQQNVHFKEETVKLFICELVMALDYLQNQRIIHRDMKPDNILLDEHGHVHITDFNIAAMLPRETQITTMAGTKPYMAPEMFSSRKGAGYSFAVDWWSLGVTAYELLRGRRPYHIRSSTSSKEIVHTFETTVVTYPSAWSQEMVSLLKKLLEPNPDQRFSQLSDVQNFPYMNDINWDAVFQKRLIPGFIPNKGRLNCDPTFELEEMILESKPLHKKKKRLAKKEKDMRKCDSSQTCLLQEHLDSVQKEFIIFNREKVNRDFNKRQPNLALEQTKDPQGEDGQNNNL", "experiment": "Inhibition of YANK1 (unknown origin) at 1 uM by Ambit Kinomescan binding assay relative to control; values are per cent of control"}, "[12]": {"target": "T2, Serine/threonine-protein kinase D1 (Homo sapiens) (UniProt Q15139)", "T2 sequence (whole entry)": "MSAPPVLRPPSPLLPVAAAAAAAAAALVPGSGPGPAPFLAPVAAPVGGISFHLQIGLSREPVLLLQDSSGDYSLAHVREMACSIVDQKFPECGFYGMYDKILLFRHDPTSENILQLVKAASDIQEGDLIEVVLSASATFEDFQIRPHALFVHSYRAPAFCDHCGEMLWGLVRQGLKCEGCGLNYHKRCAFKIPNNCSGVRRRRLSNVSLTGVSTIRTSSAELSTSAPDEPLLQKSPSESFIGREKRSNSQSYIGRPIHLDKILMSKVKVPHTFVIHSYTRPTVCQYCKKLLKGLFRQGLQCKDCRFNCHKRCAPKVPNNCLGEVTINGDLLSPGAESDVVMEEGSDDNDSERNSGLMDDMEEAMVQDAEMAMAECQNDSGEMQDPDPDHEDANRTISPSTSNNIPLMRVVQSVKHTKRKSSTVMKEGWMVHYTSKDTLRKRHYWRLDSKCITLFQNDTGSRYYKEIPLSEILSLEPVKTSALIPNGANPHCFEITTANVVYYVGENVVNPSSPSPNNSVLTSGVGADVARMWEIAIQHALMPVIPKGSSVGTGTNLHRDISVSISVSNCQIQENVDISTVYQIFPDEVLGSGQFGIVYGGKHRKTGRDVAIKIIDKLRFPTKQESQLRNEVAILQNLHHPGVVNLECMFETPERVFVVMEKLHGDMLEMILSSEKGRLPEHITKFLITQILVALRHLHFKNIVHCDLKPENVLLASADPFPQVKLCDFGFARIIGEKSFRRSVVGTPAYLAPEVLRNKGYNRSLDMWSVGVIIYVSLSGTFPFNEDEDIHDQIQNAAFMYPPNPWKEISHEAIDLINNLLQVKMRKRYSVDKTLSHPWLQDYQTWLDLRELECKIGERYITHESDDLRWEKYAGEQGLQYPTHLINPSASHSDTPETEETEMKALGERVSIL", "experiment": "Inhibition of PRKD1 (unknown origin) at 1 uM by Ambit Kinomescan binding assay relative to control"}, "[13]": {"target": "Serine/threonine-protein kinase BRSK1 (Homo sapiens) (UniProt Q8TDC3)", "sequence (Q8TDC3 whole entry)": "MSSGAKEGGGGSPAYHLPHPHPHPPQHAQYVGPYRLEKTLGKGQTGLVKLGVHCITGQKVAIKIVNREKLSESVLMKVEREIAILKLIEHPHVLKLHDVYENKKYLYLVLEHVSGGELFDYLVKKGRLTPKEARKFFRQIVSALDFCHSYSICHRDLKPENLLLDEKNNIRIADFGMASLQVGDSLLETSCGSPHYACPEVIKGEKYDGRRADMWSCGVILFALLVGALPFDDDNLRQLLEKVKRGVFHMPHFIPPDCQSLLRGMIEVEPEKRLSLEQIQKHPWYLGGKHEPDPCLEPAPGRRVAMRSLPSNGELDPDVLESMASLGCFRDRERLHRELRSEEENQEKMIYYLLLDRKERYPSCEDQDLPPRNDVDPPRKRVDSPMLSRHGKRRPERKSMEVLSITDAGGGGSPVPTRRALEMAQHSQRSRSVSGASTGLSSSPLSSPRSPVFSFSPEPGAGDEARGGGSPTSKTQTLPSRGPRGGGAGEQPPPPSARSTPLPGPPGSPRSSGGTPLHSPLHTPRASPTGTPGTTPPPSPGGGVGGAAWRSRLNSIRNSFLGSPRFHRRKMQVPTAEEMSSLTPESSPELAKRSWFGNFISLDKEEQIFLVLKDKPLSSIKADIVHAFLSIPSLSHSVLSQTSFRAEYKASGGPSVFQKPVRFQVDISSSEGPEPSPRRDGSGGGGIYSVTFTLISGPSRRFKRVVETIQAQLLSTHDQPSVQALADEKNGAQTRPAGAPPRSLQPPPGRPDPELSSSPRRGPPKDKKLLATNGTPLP", "experiment": "Inhibition of BRSK1 (unknown origin) at 1 uM by Ambit Kinomescan binding assay relative to control; values are per cent of control"}, "[14]": {"tested_on": "Epidermal growth factor receptor (Homo sapiens), P00533 [T790M]", "experiment": "Inhibition of EGFR T790M mutant (unknown origin) at 1 uM by Ambit Kinomescan binding assay relative to control"}, "[15]": {"target": "Cyclin-dependent kinase 6 (Homo sapiens) (UniProt Q00534)", "experiment": "Inhibition of CDK6 Lys2 labeling site in human A-375 cells at 0.05 uM by KiNativ Profiling analysis relative to control", "type": "cell-based"}}, "note": "The source made the active and inactive calls. No cut-off for these calls is given here.", "data": [{"smiles": "CNc1cc(Oc2cc(C(=O)Nc3cc(N4CCN(C)CC4)cc(C(F)(F)F)c3)ccc2C)ncn1", "values": [{"measurement": "inhibition", "setting": "[1]", "value": 11.3, "unit": "%"}, {"measurement": "inhibition", "setting": "[2]", "value": 3.1, "unit": "%"}, {"measurement": "inhibition", "setting": "[3]", "value": 2.7, "unit": "%"}]}, {"smiles": "CCN1CCN(Cc2ccc(NC(=O)c3ccc(C)c(Oc4ccnc5[nH]ccc45)c3)cc2C(F)(F)F)CC1", "values": [{"measurement": "inhibition", "setting": "[4]", "value": 23, "unit": "%"}, {"measurement": "inhibition", "setting": "[5]", "value": 33, "unit": "%"}, {"measurement": "inhibition", "setting": "[6]", "value": "inactive"}, {"measurement": "inhibition", "setting": "[7]", "value": "inactive"}, {"measurement": "inhibition", "setting": "[8]", "value": -3.4, "unit": "%"}]}, {"smiles": "CCN1CCN(Cc2ccc(NC(=O)c3ccc(C)c(/C=C/c4cnc5[nH]ccc5c4OC)c3)cc2C(F)(F)F)CC1", "values": [{"measurement": "residual activity", "setting": "[9]", "value": 3.7, "unit": "%"}, {"measurement": "inhibition", "setting": "[10]", "value": 100, "unit": "%"}, {"measurement": "percent of control", "setting": "[11]", "value": 100, "unit": "%"}, {"measurement": "inhibition", "setting": "[12]", "value": 100, "unit": "%"}, {"measurement": "residual activity", "setting": "[13]", "value": 83, "unit": "%"}, {"measurement": "inhibition", "setting": "[14]", "value": 68, "unit": "%"}, {"measurement": "inhibition", "setting": "[15]", "value": 5.5, "unit": "%"}]}]}
